ChEMBL document CHEMBL1828552, “Synthesis and studies of novel 2-(4-cyano-3-trifluoromethylphenyl amino)-4-(quinoline-4-yloxy)-6-(piperazinyl/piperidinyl)-s-triazines as potential antimicrobial, antimycobacterial and anticancer agents” (2011)
Values after ≈ are worked out from the molar mass of the structure shown.

Experiments:
Aspergillus clavatus [1] = assay: Antifungal activity against 10^5 CFU/mL Aspergillus clavatus MTCC 1323 after 48 hrs by disc diffusion technique; format: functional
Candida albicans [2] = assay: Antifungal activity against 10^5 CFU/mL Candida albicans MTCC 183 after 48 hrs by agar streak dilution method; format: functional; conditions: MTCC 183, 48 h
Method in brief: (§1)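 Agar streak dilution for fungi. Stock 100 µg/mL in DMSO; graded amounts were mixed into molten Sabouraud dextrose agar and poured at 4–5 mm depth. Serial dilutions ran over […]. About 10⁵ CFU/mL inoculum was applied, with incubation at 37 ± 1 °C for 48 h. MIC was read from the dilution series.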

Proteus vulgaris [3] = assay: Antibacterial activity against 10^5 CFU/mL Proteus vulgaris MTCC 1771 after 24 hrs by agar streak dilution method; format: functional; conditions: MTCC 1771, 24 h
Method in brief: (§2)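 Agar streak dilution. Stock 100 µg/mL in DMSO; graded amounts were mixed into molten nutrient agar and poured at 4–5 mm depth. Plates carried serial dilutions over […]. About 10⁵ CFU/mL of each bacterium was applied, and plates were incubated at 37 ± 1 °C for 24 h. MIC was read from the dilution series.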

Aspergillus niger [4] = assay: Antifungal activity against 10^5 CFU/mL Aspergillus niger MTCC 282 after 48 hrs by agar streak dilution method; format: functional; conditions: MTCC 282, 48 h; method in brief: as §1
Escherichia coli [5] = assay: Antibacterial activity against 10^5 CFU/mL Escherichia coli MTCC 739 after 24 hrs by agar streak dilution method; format: functional; conditions: MTCC 739, 24 h; method in brief: as §2
Aspergillus fumigatus [6] = assay: Antifungal activity against 10^5 CFU/mL Aspergillus fumigatus MTCC 343 after 48 hrs by agar streak dilution method; format: functional; conditions: MTCC 343, 48 h; method in brief: as §1
Pseudomonas aeruginosa [7] = assay: Antibacterial activity against 10^5 CFU/mL Pseudomonas aeruginosa MTCC 741 after 24 hrs by agar streak dilution method; format: functional; conditions: MTCC 741, 24 h; method in brief: as §2
Candida albicans [8] = assay: Antifungal activity against 10^5 CFU/mL Candida albicans MTCC 183 after 48 hrs by disc diffusion technique; format: functional
Klebsiella pneumoniae [9] = assay: Antibacterial activity against 10^5 CFU/mL Klebsiella pneumoniae MTCC 109 after 24 hrs by disc diffusion technique; format: functional
Method in brief: (§3)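 Disc diffusion on Mueller–Hinton agar poured 5 mm deep. The surface was swabbed with a 10⁵ CFU/mL […] suspension. Filter-paper discs 6.25 mm in diameter were soaked in compound in DMSO and placed on the agar. Plates were incubated 24 h at 37 ± 1 °C, and the inhibition zone was measured in mm. A DMSO disc served as blank.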

Pseudomonas aeruginosa [10] = assay: Antibacterial activity against 10^5 CFU/mL Pseudomonas aeruginosa MTCC 741 after 24 hrs by disc diffusion technique; format: functional; method in brief: as §3
Salmonella typhi [11] = assay: Antibacterial activity against 10^5 CFU/mL Salmonella typhi MTCC 733 after 24 hrs by agar streak dilution method; format: functional, Salmonella enterica subsp. enterica serovar Typhi; conditions: Salmonella enterica, MTCC 733, 24 h
Bacillus cereus [12] = assay: Antibacterial activity against 10^5 CFU/mL Bacillus cereus MTCC 619 after 24 hrs by agar streak dilution method; format: functional; conditions: MTCC 619, 24 h; method in brief: as §2
Aspergillus fumigatus [13] = assay: Antifungal activity against 10^5 CFU/mL Aspergillus fumigatus MTCC 343 after 48 hrs by disc diffusion technique; format: functional
Aspergillus niger [14] = assay: Antifungal activity against 10^5 CFU/mL Aspergillus niger MTCC 282 after 48 hrs by disc diffusion technique; format: functional
Proteus vulgaris [15] = assay: Antibacterial activity against 10^5 CFU/mL Proteus vulgaris MTCC 1771 after 24 hrs by disc diffusion technique; format: functional; method in brief: as §3
DU-145 = assay: Cytotoxicity against […] human DU145 cells after 48 hrs by SRB assay; format: functional; conditions: DU-145, 48 h
Method in brief: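 SRB assay in DU-145 cells grown in RPMI 1640 with 10% FBS and 2 mM L-glutamine. Cells were plated and held 24 h before addition of four 10-fold concentrations. After 48 h, cells were TCA-fixed, stained with 0.4% SRB and read at 540 nm. GI50, TGI and LC50 were derived against time-zero and control wells; each value is the mean of three experiments.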

Escherichia coli [16] = assay: Antibacterial activity against 10^5 CFU/mL Escherichia coli MTCC 739 after 24 hrs by disc diffusion technique; format: functional; method in brief: as §3
Shigella flexneri [17] = assay: Antibacterial activity against 10^5 CFU/mL Shigella flexneri MTCC 1457 after 24 hrs by disc diffusion technique; format: functional; method in brief: as §3
Shigella flexneri [18] = assay: Antibacterial activity against 10^5 CFU/mL Shigella flexneri MTCC 1457 after 24 hrs by agar streak dilution method; format: functional; conditions: MTCC 1457, 24 h; method in brief: as §2
Bacillus cereus [19] = assay: Antibacterial activity against 10^5 CFU/mL Bacillus cereus MTCC 619 after 24 hrs by disc diffusion technique; format: functional; method in brief: as §3
Klebsiella pneumoniae [20] = assay: Antibacterial activity against 10^5 CFU/mL Klebsiella pneumoniae MTCC 109 after 24 hrs by agar streak dilution method; format: functional; conditions: MTCC 109, 24 h; method in brief: as §2
Salmonella typhi [21] = assay: Antibacterial activity against 10^5 CFU/mL Salmonella typhi MTCC 733 after 24 hrs by disc diffusion technique; format: functional, Salmonella enterica subsp. enterica serovar Typhi
Method in brief: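 Disc diffusion. Mueller-Hinton agar autoclaved 120 °C 30 min, poured 5 mm deep. Surface swabbed with 10⁵ CFU/mL suspension […]. 6.25 mm filter-paper discs soaked in compound in DMSO; DMSO-only disc as blank. Incubated 37 ± 1 °C, 24 h for bacteria or 48 h for fungi. Ciprofloxacin and ketoconazole discs as reference drugs. Inhibition zone measured in mm.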

Staphylococcus aureus [22] = assay: Antibacterial activity against 10^5 CFU/mL Staphylococcus aureus MTCC 96 after 24 hrs by disc diffusion technique; format: functional; method in brief: as §3
Staphylococcus aureus [23] = assay: Antibacterial activity against 10^5 CFU/mL Staphylococcus aureus MTCC 96 after 24 hrs by agar streak dilution method; format: functional; conditions: MTCC 96, 24 h; method in brief: as §2
Aspergillus clavatus [24] = assay: Antifungal activity against 10^5 CFU/mL Aspergillus clavatus MTCC 1323 after 48 hrs by agar streak dilution method; format: functional; conditions: MTCC 1323, 48 h; method in brief: as §1
[25] = test system: Mycobacterium tuberculosis; assay: Antimycobacterial activity against 10^4 to 10^7 CFU/mL Mycobacterium tuberculosis H37Rv at 6.25 ug/ml by BACTEC MGIT method; format: functional
Method in brief: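 Primary screen at 6.25 in the BACTEC MGIT system: modified Middlebrook 7H9 broth tubes with compound, seeded with 10⁴-10⁷ CFU/mL H37Rv plus 0.1 mL egg-based L.J. medium. Incubated at 37 ± 1 °C and read daily from day 2 under UV light against positive and uninoculated controls.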

| SMILES | inhibition zone (IZ) (Aspergillus clavatus [1]) [mm] | MIC (Candida albicans [2]) [µg/mL] | MIC (Proteus vulgaris [3]) [µg/mL] | MIC (Aspergillus niger [4]) [µg/mL] | MIC (Escherichia coli [5]) [µg/mL] | MIC (Aspergillus fumigatus [6]) [µg/mL] | MIC (Pseudomonas aeruginosa [7]) [µg/mL] | inhibition zone (IZ) (Candida albicans [8]) [mm] | inhibition zone (IZ) (Klebsiella pneumoniae [9]) [mm] | inhibition zone (IZ) (Pseudomonas aeruginosa [10]) [mm] | MIC (Salmonella typhi [11]) [µg/mL] | MIC (Bacillus cereus [12]) [µg/mL] | inhibition zone (IZ) (Aspergillus fumigatus [13]) [mm] | inhibition zone (IZ) (Aspergillus niger [14]) [mm] | inhibition zone (IZ) (Proteus vulgaris [15]) [mm] | GI50 (DU-145) [µM] | LC50 (concentration giving 50% net cell kill relative to time zero) (DU-145) [µM] | TGI (DU-145) [µM] | inhibition zone (IZ) (Escherichia coli [16]) [mm] | inhibition zone (IZ) (Shigella flexneri [17]) [mm] | further results |
| --- | --- | --- | --- | --- | --- | --- | --- | --- | --- | --- | --- | --- | --- | --- | --- | --- | --- | --- | --- | --- | --- |
| N#Cc1ccc(Nc2nc(Oc3ccnc4ccccc34)nc(N3CCN(c4cccc(C(F)(F)F)c4)CC3)n2)cc1C(F)(F)F | 28 | 25 (≈ 39.3 µM) | 12.5 (≈ 19.6 µM) | 12.5 (≈ 19.6 µM) | 12.5 (≈ 19.6 µM) | 25 (≈ 39.3 µM) | 6.25 (≈ 9.82 µM) | 26 | 23 | 25 | 12.5 (≈ 19.6 µM) | 6.25 (≈ 9.82 µM) | 27 | 27 | 25 | 38.7 | > 100 | 74.1 | 26 | 25 | MIC (Shigella flexneri [18]): 12.5 µg/mL (≈ 19.6 µM); inhibition zone (IZ) (Bacillus cereus [19]): 28 mm; MIC (Klebsiella pneumoniae [20]): 25 µg/mL (≈ 39.3 µM); inhibition zone (IZ) (Salmonella typhi [21]): 27 mm; inhibition zone (IZ) (Staphylococcus aureus [22]): 28 mm; MIC (Staphylococcus aureus [23]): 6.25 µg/mL (≈ 9.82 µM); MIC (Aspergillus clavatus [24]): 12.5 µg/mL (≈ 19.6 µM); inhibition at 6.25 µg/mL [25]: 99% |
| COc1ccc(CN2CCN(c3nc(Nc4ccc(C#N)c(C(F)(F)F)c4)nc(Oc4ccnc5ccccc45)n3)CC2)c(OC)c1OC | 28 | 25 (≈ 37.2 µM) | 6.25 (≈ 9.29 µM) | 12.5 (≈ 18.6 µM) | 12.5 (≈ 18.6 µM) | 25 (≈ 37.2 µM) | 6.25 (≈ 9.29 µM) | 25 | 23 | 26 | 12.5 (≈ 18.6 µM) | 6.25 (≈ 9.29 µM) | 27 | 27 | 26 | > 100 | > 100 | > 100 | 26 | 25 | MIC (Shigella flexneri [18]): 12.5 µg/mL (≈ 18.6 µM); inhibition zone (IZ) (Bacillus cereus [19]): 26 mm; MIC (Klebsiella pneumoniae [20]): 12.5 µg/mL (≈ 18.6 µM); inhibition zone (IZ) (Salmonella typhi [21]): 26 mm; inhibition zone (IZ) (Staphylococcus aureus [22]): 28 mm; MIC (Staphylococcus aureus [23]): 6.25 µg/mL (≈ 9.29 µM); MIC (Aspergillus clavatus [24]): 12.5 µg/mL (≈ 18.6 µM); inhibition at 6.25 µg/mL [25]: 99% |
